Measurements as given in ChEMBL document CHEMBL1150425, “Parallel one-pot synthesis and structure-activity relationship study of symmetric formimidoester disulfides as a novel class of potent non-nucleoside HIV-1 reverse transcriptase inhibitors” (Bioorg Med Chem, 2008).
Active and inactive are the calls of the source. The calls are words filed in the database; no cut-off is given here.

Legend:
[1] = Selectivity index, ratio of CC50 for human MT4 cells to EC50 for HIV1 cells; format: toxicity, cell-based; settings: read-out: Ratio CC50/EC50
In short: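 Ratio of CC50 (mock-infected MT-4 viability, MTT) to EC50 (50% protection of MT-4 cells from HIV-1 cytopathogenicity, MTT), both taken from the same parallel cell-based run.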

[2] = molecular target: Human immunodeficiency virus type 1 reverse transcriptase (Human immunodeficiency virus 1, UniProt Q72547); experiment: Inhibition of HIV1 virion-associated reverse transcriptase
[3] = test system: Human immunodeficiency virus 1; experiment: Antiviral activity against HIV1 in MT4 cells assessed as reduction of virus induced cytopathogenicity by MTT method; format: functional, organism-based; settings: Human immunodeficiency virus 1, MT4
In short: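 MT-4 cells infected with wild-type HIV-1; EC50 = concentration giving 50% protection of cells from virus-induced cytopathogenicity, viability read by MTT. Triplicate samples.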

[4] = Cytotoxicity against human MT4 cells by MTT method; format: cell-based
In short: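 Mock-infected MT-4 cells, run in parallel with the antiviral test; CC50 = concentration reducing viability by 50%, read by MTT. Triplicate samples.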

[5] = test system: Human immunodeficiency virus 1; experiment: Antiviral activity against HIV1 with reverse transcriptase K103R mutation; format: functional, organism-based
In short: (§1)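 MT-4 cells infected with the mutant HIV-1 strain; protection from virus-induced cytopathogenicity read by MTT. EC50 is the concentration (µM) giving 50% protection. Cytotoxicity was assayed in parallel on mock-infected MT-4 cells by MTT. Triplicate samples.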

[6] = test system: Human immunodeficiency virus 1; experiment: Antiviral activity against HIV1 with reverse transcriptase Y181C mutation; format: functional, organism-based; in short: as §1

Structure (SMILES) | selectivity ratio [1] | IC50 [2] | EC50 [3] | CC50 [4] | EC50 [5] | EC50 [6] | Activity [5]
S=C(NCCc1ccccn1)Nc1ccc(Br)cn1 [TROVIRDINE] | 3000 | 1060 nM |  |  |  |  | 
c1ccc(CCO/C(=N\c2ccccc2)SS/C(=N/c2ccccc2)OCCc2ccccc2)cc1 | 6.4 |  | 11000 nM | 70 µM |  |  | 
O=C1Nc2ccc(Cl)cc2C(C#CC2CC2)(C(F)(F)F)O1 (single isomer, unassigned) [EFAVIRENZ] |  |  |  |  | 0.04 µM | 0.01 µM | 
O=C1c2ccccc2C(=O)N1CCO/C(=N\c1ccc(I)cc1)SS/C(=N/c1ccc(I)cc1)OCCN1C(=O)c2ccccc2C1=O | 1600 |  | 30 nM | 48 µM |  |  | 
O=C1c2ccccc2C(=O)N1CCO/C(=N\c1ccc([N+](=O)[O-])cc1)SS/C(=N/c1ccc([N+](=O)[O-])cc1)OCCN1C(=O)c2ccccc2C1=O | > 1430 |  | 70 nM | > 100 µM | 62 µM | 57 µM | 
O=C1c2ccccc2C(=O)N1CCO/C(=N\c1ccc(Cl)c([N+](=O)[O-])c1)SS/C(=N/c1ccc(Cl)c([N+](=O)[O-])c1)OCCN1C(=O)c2ccccc2C1=O | 257 |  | 70 nM | 18 µM |  |  | 
O=C1c2ccccc2C(=O)N1CCO/C(=N\c1ccccc1Cl)SS/C(=N/c1ccccc1Cl)OCCN1C(=O)c2ccccc2C1=O | < 1 |  | > 9000 nM | 9 µM |  |  | 
O=C1c2ccccc2C(=O)N1CCO/C(=N\c1ccc(Cl)cc1)SS/C(=N/c1ccc(Cl)cc1)OCCN1C(=O)c2ccccc2C1=O | 5500 |  | 20 nM | 88 µM |  |  | 
O=C1c2ccccc2C(=O)N1CCO/C(=N\c1ccc(F)cc1)SS/C(=N/c1ccc(F)cc1)OCCN1C(=O)c2ccccc2C1=O | 1450 |  | 20 nM | 29 µM |  |  | 
COc1cccc(/N=C(\OCCN2C(=O)c3ccccc3C2=O)SS/C(=N/c2cccc(OC)c2)OCCN2C(=O)c3ccccc3C2=O)c1 | 61 |  | 1300 nM | 80 µM |  |  | 
N#Cc1ccc(/N=C(\OCCN2C(=O)c3ccccc3C2=O)SS/C(=N/c2ccc(C#N)cc2)OCCN2C(=O)c3ccccc3C2=O)cc1 | > 1000 |  | 100 nM | > 100 µM |  |  | 
Cc1cc(Br)ccc1/N=C(\OCCN1C(=O)c2ccccc2C1=O)SS/C(=N/c1ccc(Br)cc1C)OCCN1C(=O)c2ccccc2C1=O | 44 |  | 1800 nM | 80 µM |  | 35 µM | inactive
O=C1c2ccccc2C(=O)N1CCO/C(=N\c1cc(Cl)cc(Cl)c1)SS/C(=N/c1cc(Cl)cc(Cl)c1)OCCN1C(=O)c2ccccc2C1=O | < 1 |  | > 42000 nM | 42 µM |  |  | 
O=C1c2ccccc2C(=O)N1CCO/C(=N\c1cccc(Cl)c1Cl)SS/C(=N/c1cccc(Cl)c1Cl)OCCN1C(=O)c2ccccc2C1=O | 2.1 |  | 18000 nM | 37 µM |  |  | 
Cc1cc(C)cc(/N=C(\OCCN2C(=O)c3ccccc3C2=O)SS/C(=N/c2cc(C)cc(C)c2)OCCN2C(=O)c3ccccc3C2=O)c1 | > 33 |  | 3000 nM | > 100 µM |  |  | 
O=C1c2ccccc2C(=O)N1CCO/C(=N\c1ccc(Cl)cc1Cl)SS/C(=N/c1ccc(Cl)cc1Cl)OCCN1C(=O)c2ccccc2C1=O | > 25 |  | 4000 nM | > 100 µM |  |  | 
O=C1c2ccccc2C(=O)N1CCO/C(=N\c1ccc(Cl)c(C(F)(F)F)c1)SS/C(=N/c1ccc(Cl)c(C(F)(F)F)c1)OCCN1C(=O)c2ccccc2C1=O | > 3.6 |  | 28000 nM | > 100 µM |  |  | 
Cc1ccccc1/N=C(\OCCN1C(=O)c2ccccc2C1=O)SS/C(=N/c1ccccc1C)OCCN1C(=O)c2ccccc2C1=O | < 1 |  | > 11000 nM | 11 µM |  |  | 
O=C1c2ccccc2C(=O)N1CCO/C(=N\c1ccc(Cl)c(Cl)c1)SS/C(=N/c1ccc(Cl)c(Cl)c1)OCCN1C(=O)c2ccccc2C1=O | > 14 |  | 7000 nM | > 100 µM |  |  | 
O=C1c2ccccc2C(=O)N1CCO/C(=N\c1cccc(C(F)(F)F)c1)SS/C(=N/c1cccc(C(F)(F)F)c1)OCCN1C(=O)c2ccccc2C1=O | 9.6 |  | 2300 nM | 22 µM |  |  | 
O=C1c2ccccc2C(=O)N1CCO/C(=N\c1ccccc1F)SS/C(=N/c1ccccc1F)OCCN1C(=O)c2ccccc2C1=O | 36 |  | 1200 nM | 43 µM |  |  | 
O=C1c2ccccc2C(=O)N1CCO/C(=N\c1cccc([N+](=O)[O-])c1)SS/C(=N/c1cccc([N+](=O)[O-])c1)OCCN1C(=O)c2ccccc2C1=O | > 143 |  | 700 nM | > 100 µM |  |  | 

Structure (SMILES) | selectivity ratio [1] | IC50 [2] | EC50 [3] | CC50 [4] | EC50 [5] | EC50 [6] | Activity [5]
O=C1c2ccccc2C(=O)N1CCO/C(=N\Cc1ccccc1)SS/C(=N/Cc1ccccc1)OCCN1C(=O)c2ccccc2C1=O | > 14 |  | 7000 nM | > 100 µM |  |  | 
O=C1c2ccccc2C(=O)N1CCO/C(=N\c1cccc(Br)c1)SS/C(=N/c1cccc(Br)c1)OCCN1C(=O)c2ccccc2C1=O | 15 |  | 6000 nM | 89 µM |  |  | 
CC(=O)c1ccc(/N=C(\OCCN2C(=O)c3ccccc3C2=O)SS/C(=N/c2ccc(C(C)=O)cc2)OCCN2C(=O)c3ccccc3C2=O)cc1 | > 4.2 |  | 24000 nM | > 100 µM |  |  | 
O=C1c2ccccc2C(=O)N1CCO/C(=N\c1cccc(Cl)c1)SS/C(=N/c1cccc(Cl)c1)OCCN1C(=O)c2ccccc2C1=O | 90 |  | 400 nM | 36 µM |  |  | 
O=C1c2ccccc2C(=O)N1CCO/C(=N\c1ccccc1)SS/C(=N/c1ccccc1)OCCN1C(=O)c2ccccc2C1=O | 229 |  | 350 nM | 80 µM |  |  | 
O=C1c2ccccc2C(=O)N1CCO/C(=N\c1cc(F)ccc1F)SS/C(=N/c1cc(F)ccc1F)OCCN1C(=O)c2ccccc2C1=O | 40 |  | 1300 nM | 52 µM |  |  | 
O=C1c2ccccc2C(=O)N1CCO/C(=N\c1cccc2ccccc12)SS/C(=N/c1cccc2ccccc12)OCCN1C(=O)c2ccccc2C1=O | > 13 |  | 8000 nM | > 100 µM |  |  | 
O=C1c2ccccc2C(=O)N1CCO/C(=N\c1ccc(F)cc1F)SS/C(=N/c1ccc(F)cc1F)OCCN1C(=O)c2ccccc2C1=O | 541 |  | 50 nM | 27 µM |  |  | 
O=C1c2ccccc2C(=O)N1CCO/C(=N\c1cc(Cl)ccc1Cl)SS/C(=N/c1cc(Cl)ccc1Cl)OCCN1C(=O)c2ccccc2C1=O |  |  | > 100000 nM | > 100 µM |  |  | 
O=C1c2ccccc2C(=O)N1CCO/C(=N\c1ccc(C(F)(F)F)cc1)SS/C(=N/c1ccc(C(F)(F)F)cc1)OCCN1C(=O)c2ccccc2C1=O | > 1000 |  | 100 nM | > 100 µM |  |  | 
Cc1ccc(/N=C(\OCCN2C(=O)c3ccccc3C2=O)SS/C(=N/c2ccc(C)cc2)OCCN2C(=O)c3ccccc3C2=O)cc1 | 525 |  | 40 nM | 21 µM |  |  | 
O=C1c2ccccc2C(=O)N1CCO/C(=N\c1c(F)cc(F)cc1F)SS/C(=N/c1c(F)cc(F)cc1F)OCCN1C(=O)c2ccccc2C1=O | 33 |  | 1200 nM | 39 µM |  |  | 
O=C1c2ccccc2C(=O)N1CCO/C(=N\c1cc(F)cc(F)c1)SS/C(=N/c1cc(F)cc(F)c1)OCCN1C(=O)c2ccccc2C1=O | < 1 |  | > 37000 nM | 37 µM |  |  | 
O=C1c2ccccc2C(=O)N1CCO/C(=N\C1CC1)SS/C(=N/C1CC1)OCCN1C(=O)c2ccccc2C1=O |  |  | > 100000 nM | > 100 µM |  |  | 
O=C1c2ccccc2C(=O)N1CCO/C(=N\c1cccc(F)c1)SS/C(=N/c1cccc(F)c1)OCCN1C(=O)c2ccccc2C1=O | 7.6 |  | 5000 nM | 38 µM |  |  | 
COc1ccc(/N=C(\OCCN2C(=O)c3ccccc3C2=O)SS/C(=N/c2ccc(OC)cc2)OCCN2C(=O)c3ccccc3C2=O)cc1 | 1500 |  | 60 nM | 90 µM |  |  | 
Cc1ccc(/N=C(\OCCN2C(=O)c3ccccc3C2=O)SS/C(=N/c2ccc(C)c(Cl)c2)OCCN2C(=O)c3ccccc3C2=O)cc1Cl | > 500 |  | 200 nM | > 100 µM |  |  | 
Cc1cc(Br)cc(C)c1/N=C(\OCCN1C(=O)c2ccccc2C1=O)SS/C(=N/c1c(C)cc(Br)cc1C)OCCN1C(=O)c2ccccc2C1=O |  |  | > 100000 nM | > 100 µM |  |  | 
O=C1c2ccccc2C(=O)N1CCO/C(=N\c1ccc(Br)cc1)SS/C(=N/c1ccc(Br)cc1)OCCN1C(=O)c2ccccc2C1=O | 4200 | 740 nM | 10 nM | 42 µM |  |  | 
O=C1c2ccccc2C(=O)N1CCCO/C(=N\c1ccc(Br)cc1)SS/C(=N/c1ccc(Br)cc1)OCCCN1C(=O)c2ccccc2C1=O |  |  | > 100000 nM | > 100 µM |  |  | 
Cc1ccc2c(c1)C(=O)N(CCO/C(=N\c1ccc(Br)cc1)SS/C(=N/c1ccc(Br)cc1)OCCN1C(=O)c3ccc(C)cc3C1=O)C2=O | > 77 |  | 1300 nM | > 100 µM |  |  | 
